# Data as given in ChEMBL document CHEMBL5724801, “EUbOPEN Chemogenomics Library - Multiplex” (2024).
# Where “and” joins values, the source holds several entries; their conditions need not be identical. Equal values may be shown once.
# Tested on: U2OS
# Assay: Multiplex assay against U2OS
# Type: toxicity, cell-based
# Details: human
# How it was run: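 Live cells were stained at seeding with Hoechst33342, BioTracker Green Microtubule Cytoskeleton Dye, MitoTracker Red and Annexin V Alexa Fluor 680. Following compound addition, they were imaged on a CQ1 microscope at 37°C and 5% CO2 and gated by CellPathfinder machine learning into Hoechst high-intensity objects or normal cells, with normal cells split into healthy, pyknosed or fragmented nuclei and pyknosed cells into mitotic or apoptotic. Tubulin, mitochondrial-mass and membrane-permeability phenotypes are per cents of healthy-nucleus cells.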
# [1] = 12 h, 1 µM, compound concentration 1 uM
# [2] = 12 h, 10 µM, compound concentration 10 uM
# [3] = 24 h, 1 µM, compound concentration 1 uM
# [4] = 24 h, 10 µM, compound concentration 10 uM
# [5] = 48 h, 1 µM, compound concentration 1 uM
# [6] = 48 h, 10 µM, compound concentration 10 uM
structure (smiles),measurement,setting,value
Cc1cc(O)c(-c2ccc([C@@H](C)CN(C)C)cc2)c2c1[nH]c(=O)c1sccc12,Population Apoptotic (%),[1],70% [middle of 4 runs]
same,Population Healthy Nuclei (%),[1],48% and 63% and 56.09% and 62.5%
same,Population Hoechst High Intensity Objects (%),[1],4% and 2% and 0.32% and 0%
same,Population Normal (%),[1],95% and 97% and 99.68% and 100%
same,Population Tubulin-Different-Phenotype (%),[1],12% and 14% and 4% and 6.67%
same,Population Apoptotic (%),[2],64% and 69% and 40.85% and 42.19%
same,Population Healthy Nuclei (%),[2],50% and 56% and 56.98% and 52.11%
same,Population Hoechst High Intensity Objects (%),[2],4% and 8% and 0%
same,Population Mitotic Cells (%),[2],35% and 30% and 59.15% and 57.81%
same,Population Normal (%),[2],95% and 91% and 100%
same,Population Pyknosed Nuclei (%),[2],41.28% [middle of 4 runs]
same,Population Tubulin-Different-Phenotype (%),[2],72% and 45% and 70.41% and 64.86%
same,Population Apoptotic (%),[3],92% [middle of 4 runs]
same,Population Healthy Nuclei (%),[3],34% [middle of 4 runs]
same,Population Hoechst High Intensity Objects (%),[3],8% and 6% and 0.34% and 0%
same,Population Normal (%),[3],91% and 93% and 99.66% and 100%
same,Population Tubulin-Different-Phenotype (%),[3],19% and 12% and 11.11% and 17.07%
same,Population Apoptotic (%),[4],81% and 82% and 58.37% and 68.63%
same,Population Healthy Nuclei (%),[4],31% [middle of 4 runs]
same,Population Hoechst High Intensity Objects (%),[4],9% [middle of 4 runs]
same,Population Membrane Permeable-Phenotype (%),[4],16% [middle of 4 runs]
same,Population Mitochondria Different-Phenotype (%),[4],70% [middle of 4 runs]
same,Population Mitotic Cells (%),[4],31.37% [middle of 4 runs]
same,Population Normal (%),[4],90% and 87% and 99.35% and 100%
same,Population Pyknosed Nuclei (%),[4],67.86% [middle of 4 runs]
same,Population Tubulin-Different-Phenotype (%),[4],64.47% [middle of 4 runs]
same,Total Cell Count,[4],210 [middle of 4 runs]
same,Population Apoptotic (%),[5],96% and 100% and 72.95% and 83.47%
same,Population Healthy Nuclei (%),[5],18% [middle of 4 runs]
same,Population Normal (%),[5],82% and 84% and 99.63% and 98.84%
same,Population Tubulin-Different-Phenotype (%),[5],25% and 50% and 28.57%
same,Total Cell Count,[5],250 [middle of 4 runs]
same,Population Apoptotic (%),[6],96% and 100% and 80.93% and 86.67%
same,Population Healthy Nuclei (%),[6],17% and 13% and 14.23% and 9.84%
same,Population Mitochondria Different-Phenotype (%),[6],45% and 50% and 33.33%
same,Population Mitotic Cells (%),[6],13.33% [middle of 4 runs]
same,Population Normal (%),[6],79% and 84% and 98.92% and 99.19%
same,Population Pyknosed Nuclei (%),[6],31% and 78.47% and 86.07%
same,Population Tubulin-Different-Phenotype (%),[6],64% [middle of 4 runs]
same,Total Cell Count,[6],220 [middle of 4 runs]
CCn1c(-c2nc3cc(C(=O)N4CCCC(N)C4)ccc3n2C)cc2ccccc21.Cl (configuration not stated),Population Healthy Nuclei (%),[1],67% and 77% and 89.25% and 83.07%
same,Population Hoechst High Intensity Objects (%),[1],0% and 5%
same,Population Membrane Permeable-Phenotype (%),[1],4% [middle of 4 runs]
same,Population Normal (%),[1],99% and 94% and 100%
same,Population Tubulin-Different-Phenotype (%),[1],2.36% [middle of 4 runs]
same,Population Apoptotic (%),[2],48% [middle of 4 runs]
same,Population Healthy Nuclei (%),[2],56% and 60% and 74.57% and 67.27%
same,Population Hoechst High Intensity Objects (%),[2],2% and 1% and 0%
same,Population Mitotic Cells (%),[2],51% and 45% and 65.85% and 73.91%
same,Population Normal (%),[2],97% and 98% and 100%
same,Population Pyknosed Nuclei (%),[2],19% and 18% and 23.43% and 27.88%
same,Population Tubulin-Different-Phenotype (%),[2],27% and 48% and 33.72% and 25.23%
same,Total Cell Count,[2],277 [middle of 4 runs]
same,Population Apoptotic (%),[3],66% [middle of 4 runs]
same,Population Healthy Nuclei (%),[3],68% and 92.18% and 84.19%
same,Population Hoechst High Intensity Objects (%),[3],1% and 3% and 0.17% and 0%
same,Population Normal (%),[3],98% and 96% and 99.83% and 100%
same,Population Pyknosed Nuclei (%),[3],9% and 5% and 6.49% and 13.68%
same,Population Apoptotic (%),[4],62% and 73% and 40% and 53.33%
same,Population Healthy Nuclei (%),[4],54% and 64% and 74.61% and 71.91%
same,Population Hoechst High Intensity Objects (%),[4],2% and 3% and 0%
same,Population Mitotic Cells (%),[4],46.67% [middle of 4 runs]
same,Population Normal (%),[4],97% and 96% and 100%
same,Population Pyknosed Nuclei (%),[4],17% and 16% and 21.16% and 25.28%
same,Population Tubulin-Different-Phenotype (%),[4],15.62% [middle of 4 runs]
same,Population Apoptotic (%),[5],75% and 70% and 44% and 47.83%
same,Population Healthy Nuclei (%),[5],76% and 70% and 90.93% and 86.01%
same,Population Hoechst High Intensity Objects (%),[5],2% and 4% and 0%
same,Population Membrane Permeable-Phenotype (%),[5],8% and 10% and 1.19% and 2.66%
same,Population Mitochondria Different-Phenotype (%),[5],3% and 9% and 0.33% and 7.4%
same,Population Mitotic Cells (%),[5],52.17% [middle of 4 runs]
same,Population Normal (%),[5],97% and 95% and 100%
same,Population Pyknosed Nuclei (%),[5],6% and 7% and 7.4% and 11.7%
same,Population Tubulin-Different-Phenotype (%),[5],5% and 8% and 1.41% and 1.78%
same,Population Apoptotic (%),[6],78% and 77% and 57.94% and 60%
same,Population Healthy Nuclei (%),[6],53% and 64% and 76.68% and 73.28%
same,Population Hoechst High Intensity Objects (%),[6],5% and 6% and 0% and 0.4%
same,Population Mitotic Cells (%),[6],40% [middle of 4 runs]
same,Population Normal (%),[6],94% and 93% and 100% and 99.6%
same,Population Pyknosed Nuclei (%),[6],19% and 16% and 18.03% and 22.27%
same,Population Tubulin-Different-Phenotype (%),[6],14.92% [middle of 4 runs]
CC/C(=C(\c1ccc(O)cc1)c1ccc(OCCN(C)C)cc1)c1ccccc1 [AFIMOXIFENE],Population Fragmented Nuclei (%),[1],0.84% and 5.44%
same,Population Healthy Nuclei (%),[1],90.45% and 83.67%
same,Population Hoechst High Intensity Objects (%),[1],0%
same,Population Membrane Permeable-Phenotype (%),[1],4.07%
same,Population Mitochondria Different-Phenotype (%),[1],0.62% and 4.88%
same,Population Mitotic Cells (%),[1],51.61% and 87.5%
same,Population Normal (%),[1],100%
same,Population Pyknosed Nuclei (%),[1],8.71% and 10.88%
same,Population Tubulin-Different-Phenotype (%),[1],2.48% and 1.63%
same,Total Cell Count,[1],356 and 147
same,Population Apoptotic (%),[2],35.09% and 27.27%
same,Population Fragmented Nuclei (%),[2],2.04% and 0.59%
same,Population Healthy Nuclei (%),[2],78.57% and 73.37%
same,Population Hoechst High Intensity Objects (%),[2],0%
same,Population Membrane Permeable-Phenotype (%),[2],0.43% and 5.65%
same,Population Mitotic Cells (%),[2],64.91% and 72.73%
same,Population Normal (%),[2],100%
same,Population Pyknosed Nuclei (%),[2],19.39% and 26.04%
same,Population Tubulin-Different-Phenotype (%),[2],5.63% and 4.84%
same,Total Cell Count,[2],294 and 169
same,Population Apoptotic (%),[3],53.06% and 20%
same,Population Fragmented Nuclei (%),[3],1.85% and 5.11%
same,Population Healthy Nuclei (%),[3],88.09% and 83.52%
same,Population Hoechst High Intensity Objects (%),[3],0%
same,Population Membrane Permeable-Phenotype (%),[3],0.93% and 2.04%
same,Population Mitochondria Different-Phenotype (%),[3],0.7% and 6.12%
same,Population Mitotic Cells (%),[3],46.94% and 80%
same,Population Normal (%),[3],100%
same,Population Pyknosed Nuclei (%),[3],10.06% and 11.36%
same,Population Tubulin-Different-Phenotype (%),[3],2.04%
same,Total Cell Count,[3],487 and 176
same,Population Apoptotic (%),[4],33.75% and 23.46%
same,Population Fragmented Nuclei (%),[4],2.3%
same,Population Healthy Nuclei (%),[4],77.24% and 56.72%
same,Population Hoechst High Intensity Objects (%),[4],0%
same,Population Membrane Permeable-Phenotype (%),[4],0.99% and 3.51%
same,Population Mitotic Cells (%),[4],66.25% and 76.54%
same,Population Normal (%),[4],100%
same,Population Pyknosed Nuclei (%),[4],20.46% and 40.3%
same,Population Tubulin-Different-Phenotype (%),[4],7.95% and 3.51%
same,Total Cell Count,[4],391 and 201
same,Population Apoptotic (%),[5],41.05% and 54.05%
same,Population Fragmented Nuclei (%),[5],1.6% and 5.32%
same,Population Healthy Nuclei (%),[5],87.51% and 81.56%
same,Population Hoechst High Intensity Objects (%),[5],0%
same,Population Membrane Permeable-Phenotype (%),[5],1.18% and 2.61%
same,Population Mitochondria Different-Phenotype (%),[5],0.26% and 4.78%
same,Population Mitotic Cells (%),[5],58.95% and 45.95%
same,Population Normal (%),[5],100%
same,Population Pyknosed Nuclei (%),[5],10.88% and 13.12%
same,Population Tubulin-Different-Phenotype (%),[5],0.79% and 1.74%
same,Population Apoptotic (%),[6],43.75% and 40.78%
same,Population Fragmented Nuclei (%),[6],4.78% and 5.95%
same,Population Healthy Nuclei (%),[6],74.84% and 55.76%
same,Population Hoechst High Intensity Objects (%),[6],0%
same,Population Membrane Permeable-Phenotype (%),[6],2%
same,Population Mitotic Cells (%),[6],56.25% and 59.22%
same,Population Normal (%),[6],100%
same,Population Pyknosed Nuclei (%),[6],20.38% and 38.29%
same,Population Tubulin-Different-Phenotype (%),[6],7.66% and 8.67%
same,Total Cell Count,[6],628 and 269
